Results from different studies.
Lines come from different studies, so protocols differ.
LRRK2 G2019S: Leucine-rich repeat serine/threonine-protein kinase 2 (LRRK2, Homo sapiens, UniProt Q5S007, G2019S)
LRRK2: Leucine-rich repeat serine/threonine-protein kinase 2 (LRRK2, Homo sapiens, UniProt Q5S007)

COc1cnc(Nc2cccc(S(N)(=O)=O)c2)nc1N1CCN(c2ccccc2)CC1
remaining binding (LRRK2 G2019S; binding; competition with immobilised ligand; 1 µM): 95%

N[C@H]1CCN(c2nccc(-c3cnn4ncccc34)n2)C1
remaining binding (LRRK2 G2019S; binding; 1 µM): 89%

CCN1CCN(Cc2ccc(C(=O)Nc3ccc(C)c(Oc4ccc5c(c4)CC(=O)N5)c3)cc2C(F)(F)F)CC1
remaining binding (LRRK2; binding; competition with immobilised ligand; 1 µM): 100%

CC(=O)N1CCC(c2ccc(C(=O)NC(=N)N)cc2C(F)(F)F)CC1
remaining binding (LRRK2 G2019S; cell-free assay; competition with immobilised ligand; 1 µM): 100%

CNC(=O)[C@@H]1CC[C@@H](n2c(-c3ccc4cnccc4c3)nc3ccc(C(=O)NCc4cccc(C(N)=O)c4)cc32)C1
remaining binding (LRRK2; binding; competition with immobilised ligand; 1 µM): 100%

O=C(NCCCN1CCOCC1)c1ccc(Nc2nccc(-c3cc4ccccc4s3)n2)cc1
remaining binding (LRRK2 G2019S; binding; competition with immobilised ligand; 1 µM): 69%

CN(C)c1ncc(F)c(-c2cnn3ncccc23)n1
remaining binding (LRRK2 G2019S; binding; 1 µM): 100%

COc1ncc2cc3ccccc3nc2c1C#N
remaining binding (LRRK2 G2019S; cell-free assay; competition with immobilised ligand; 5 µM): 100%

O=C(Nc1c[nH]nc1C(=O)NC1CCNCC1)c1cc(F)cc(F)c1
remaining binding (LRRK2; binding; competition with immobilised ligand; 1 µM): 92%

Cc1cnc(Nc2ccc(C(=O)N3CCC(N4CCCC4)CC3)cc2)nc1-c1cc2ccccc2s1
remaining binding (LRRK2; binding; competition with immobilised ligand; 1 µM): 8.3%

C[C@@H]1CCN(c2nccc(-c3cnn4ncccc34)n2)C1
remaining binding (LRRK2 G2019S; binding; 1 µM): 63%

CN1CCN(c2ccc(Nc3nccc(-c4cccc([N+](=O)[O-])c4)n3)cc2C(F)(F)F)CC1
remaining binding (LRRK2 G2019S; binding; 10 µM): 49%

O=C(c1ccc(Nc2ncc(Cl)c(-c3cc4ccccc4s3)n2)cc1)N1CCC(N2CCCC2)CC1
remaining binding (LRRK2; binding; competition with immobilised ligand; 1 µM): 12%

CN(C)c1nccc(-c2cnc3ncccn23)n1
remaining binding (LRRK2; binding; 1 µM): 61%

Nc1ncc2c(n1)-c1c([nH]c3ccc(C#CC4CC4)cc13)CCCC2
remaining binding (LRRK2; binding; competition with immobilised ligand; 1 µM): 83%

CN(C)c1nccc(-c2cnn3ncccc23)n1
remaining binding (LRRK2 G2019S; binding; 1 µM): 69%

O=C(NCCCN1CCOCC1)c1ccc(Nc2ncc(Cl)c(-c3ccc(Cl)s3)n2)cc1
remaining binding (LRRK2; binding; competition with immobilised ligand; 1 µM): 24%

Cn1cc(Cl)c2c(Oc3c(F)cc(Nc4cc(Cl)nc(N)n4)cc3F)ccnc21
remaining binding (LRRK2; cell-free assay; competition with immobilised ligand; 0.1 µM): 75%

F[C@@H]1CCN(c2nccc(-c3cnn4ncccc34)n2)C1
remaining binding (LRRK2 G2019S; binding; 1 µM): 100%

C[C@@H](c1ccc(-n2cnc3c(N)ncnc32)cc1)N1CCc2nn(C)c(Cc3ccccc3)c2C1=O
remaining binding (LRRK2 G2019S; binding; competition with immobilised ligand; 0.1 µM): 92%

CN(CCCC(F)(F)F)c1nccc(-c2cnn3ncccc23)n1
remaining binding (LRRK2; binding; 1 µM): 100%

O=C(NCC1CCOCC1)c1n[nH]cc1NC(=O)c1c(F)cccc1F
remaining binding (LRRK2 G2019S; binding; competition with immobilised ligand; 1 µM): 89%

CCC(=N\O)/C(C)=C/c1ccc(F)cc1
remaining binding (LRRK2; cell-free assay; competition with immobilised ligand; 1 µM): 90%

C=CC(=O)N1CCC(C(=O)NCC(=O)N2CCN(c3nc(-c4cnc(N)nc4C(F)F)nc(N4CCOCC4)n3)CC2)CC1
remaining binding (LRRK2 G2019S; binding; competition with immobilised ligand; 1 µM): 79%

CCC(=O)N[C@@H]1CC[C@H](C(=O)N(C)c2ccc(-c3nc4ccccc4o3)cc2)C1
remaining binding (LRRK2 G2019S; cell-free assay; competition with immobilised ligand; 1 µM): 100%

O=C(c1ccc(Nc2ncc(Cl)c(-c3ccc(Cl)s3)n2)cc1)N1CCC(N2CCCC2)CC1
remaining binding (LRRK2; binding; competition with immobilised ligand; 1 µM): 3.3%

c1ccc(N2CCN(Cc3nc4ccccc4[nH]3)CC2)nc1
remaining binding (LRRK2; binding; competition with immobilised ligand; 1 µM): 99%

O=C(c1ccc(Nc2nccc(-c3cc4ccccc4s3)n2)cc1)N1CCC(N2CCCC2)CC1
remaining binding (LRRK2; binding; competition with immobilised ligand; 1 µM): 40%

CS(=O)(=O)NCC[C@H](NC(=O)c1cncc2c1cnn2-c1ccc(F)cc1)c1ccnc(S(C)(=O)=O)c1
remaining binding (LRRK2; cell-free assay; competition with immobilised ligand; 1 µM): 86%

COc1ccnn2ncc(-c3ccnc(N(C)C)n3)c12
remaining binding (LRRK2 G2019S; binding; 1 µM): 100%

CC(=O)c1c(NS(C)(=O)=O)c2cc(-c3ccc(Cl)cc3)c(-c3ccc(Cl)cc3Cl)nc2n(C)c1=O
remaining binding (LRRK2; cell-free assay; competition with immobilised ligand; 1 µM): 65%

COc1cnc(Nc2cccc(S(N)(=O)=O)c2)nc1N1CCN(c2ccccc2)C(=O)C1
remaining binding (LRRK2 G2019S; binding; competition with immobilised ligand; 1 µM): 100%

CN([C@@H]1CCc2c(CC(=O)O)c3cc(S(C)(=O)=O)ccc3n2C1)S(=O)(=O)c1ccc(F)cc1
remaining binding (LRRK2 G2019S; cell-free assay; competition with immobilised ligand; 1 µM): 100%

c1cncc(-c2cccc(Nc3nccc(NC4CCCCC4)n3)c2)c1
remaining binding (LRRK2 G2019S; binding; competition with immobilised ligand; 10 µM): 61%
